Bioassay records from PubChem BioAssay.
Most compounds without a hit are left out; they make up all but 4.7% or so of the library.
Jurkat NFkB inh: inhibitors of induced NF-kB luciferase reporter, primary screen, TCR NF-kB activation inhibitor project, cell-based, luminescence, uHTS; inhibition, % at 4 µM; Jurkat, PMA/ionomycin-induced NF-kB luciferase reporter; AID 435003, 2010; 0.53% of 330,000 active; in the data active = inhibition above about 50%
Mdm2-MdmX inh: inhibitors of human Mdm2-MdmX association, primary screen, cell-based, luminescence, split luciferase, SaOS-2, uHTS. Protein Mdm4 (Homo sapiens) + E3 ubiquitin-protein ligase Mdm2 (Homo sapiens), …. SaOS-2 split-luciferase Mdm2/MdmX complementation. inhibition, % at 8 µM. 3% of 330,000 active;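 active = inhibition of at least 50% at 8 µM in the primary screen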
Target sequence (O15151 whole entry, looked up): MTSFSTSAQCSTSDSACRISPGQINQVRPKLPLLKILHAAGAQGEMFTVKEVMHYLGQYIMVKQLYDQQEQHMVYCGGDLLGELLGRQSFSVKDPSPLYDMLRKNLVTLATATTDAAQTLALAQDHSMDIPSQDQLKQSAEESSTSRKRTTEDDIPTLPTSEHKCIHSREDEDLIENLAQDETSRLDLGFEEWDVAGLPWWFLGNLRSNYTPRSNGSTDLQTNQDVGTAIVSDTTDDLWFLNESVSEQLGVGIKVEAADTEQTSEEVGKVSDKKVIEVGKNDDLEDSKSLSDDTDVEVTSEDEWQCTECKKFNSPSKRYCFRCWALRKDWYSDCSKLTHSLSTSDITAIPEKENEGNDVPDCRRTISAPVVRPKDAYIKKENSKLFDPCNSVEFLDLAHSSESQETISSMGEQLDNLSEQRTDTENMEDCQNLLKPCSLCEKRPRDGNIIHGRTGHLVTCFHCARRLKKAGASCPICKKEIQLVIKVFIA
Target sequence (Q00987 whole entry, looked up): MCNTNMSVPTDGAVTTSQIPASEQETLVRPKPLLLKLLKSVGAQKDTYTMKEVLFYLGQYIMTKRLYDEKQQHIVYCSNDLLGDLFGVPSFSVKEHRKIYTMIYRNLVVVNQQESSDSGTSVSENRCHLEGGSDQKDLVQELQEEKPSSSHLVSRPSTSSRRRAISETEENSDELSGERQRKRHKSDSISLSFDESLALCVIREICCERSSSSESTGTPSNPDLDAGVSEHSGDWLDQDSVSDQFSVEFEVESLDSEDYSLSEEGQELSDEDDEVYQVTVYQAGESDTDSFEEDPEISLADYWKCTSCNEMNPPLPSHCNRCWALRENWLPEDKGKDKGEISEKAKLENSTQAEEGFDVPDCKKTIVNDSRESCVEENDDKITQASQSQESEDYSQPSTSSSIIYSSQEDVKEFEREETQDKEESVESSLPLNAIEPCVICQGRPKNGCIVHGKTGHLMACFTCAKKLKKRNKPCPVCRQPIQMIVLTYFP
697 NFkB inh: inhibitors of PMA/ionomycin-induced NF-kB reporter, 697 cells, primary screen, B-cell NF-kB inhibitor project, cell-based, luminescence, uHTS; 0.33% of 330,000 active; inhibition, % at 4 µM; 697 B-cell NF-kB luciferase reporter, 16 h; in the data active = inhibition above about 35%
VIM-2 inhibitor: VIM-2 metallo-beta-lactamase inhibitors, primary screen, biochemical, epi-absorbance readout, Pseudomonas aeruginosa enzyme; purified VIM-2, nitrocefin hydrolysis, epi-absorbance fluorescence; AID 1527, 2009; 0.89% of 290,000 active; inhibition, % at 5.6 µM;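 active = inhibition above the mean of all tested compounds plus 3 SD, cutoff set per screening run, cut at about 7.5% in these data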;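 note: red hydrolysis product quenches plate fluorescence so inhibitors raise well fluorescence; 0% = enzyme with DMSO and 100% = DMSO without enzyme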
IMP-1 inhibitor: IMP-1 metallo-beta-lactamase inhibitors, primary screen, biochemical, epi-absorbance readout, Pseudomonas aeruginosa enzyme; AID 1556, 2009; inhibition, % at 5.6 µM; purified IMP-1, nitrocefin hydrolysis, epi-absorbance fluorescence; 0.45% of 290,000 active; metallo-beta-lactamase IMP-1 (Pseudomonas aeruginosa);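 active = inhibition above the mean plus 3 SD of all compounds in the same screening run, cut at about 4.5% in these data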;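 note: 0% = IMP-1 with DMSO and 100% = DMSO wells lacking enzyme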
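System: purified recombinant IMP-1 beta-lactamase. Medium: Zinc- and detergent-supplemented HEPES buffer, pH 7.1. Compound: one 5.6 µM dose […]. Schedule: 15 min preincubation plus 25 min reaction at 25 °C. Technique: Epi-absorbance fluorescence, 480 nm excitation, 530 nm emission.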
aSyn 5UTR inh: MLPCN primary screen, SNCA 5' untranslated region | alpha-synuclein 5'UTR reporter, inhibitor activity | inhibition, % (tested at 7.5 µM) | 0.82% of 300,000 active | AID 1813, 2009; in the data active = inhibition above about 60%;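 note: H4 neuroglioblastoma cells stably carrying SNCA 5'UTR luciferase fusion; 0% = DMSO wells and 100% = positive control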
Mdm2-MdmX conf: Mdm2-MdmX complex disruptors, retested hits, confirmation, luminescence, single concentration | shares compounds with Mdm2-MdmX inh | Mdm2-MdmX binding, luminescent assay | inhibition, % at 8 µM | 55% of 10,000 active | AID 489028, 2010; in the data active = inhibition above about 40%
Full FLuc ctr: full-length luciferase signal inhibition, confirmation, counter-screen for Mdm2/MdmX interaction inhibitor project, cell-based, single concentration, SaOS-2; shares compounds with Mdm2-MdmX inh; SaOS-2 full-length luciferase counterscreen, luminescence; inhibition, % at 8 µM; 77% of 6,200 active;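 active = mean inhibition at 8 µM reaching about 37%, which flags the compound as non-specific, limit read from the data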;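 note: p53-null SaOS-2 cells with luciferase driven by a doxycycline-inducible promoter; compound on cells about two nights before reading with doxycycline added after day one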
* hit, by the source's call; . = not tested or not shown.

SMILES	Jurkat NFkB inh	Mdm2-MdmX inh	697 NFkB inh	VIM-2 inhibitor	IMP-1 inhibitor	aSyn 5UTR inh	Mdm2-MdmX conf	Full FLuc ctr
CCC(C)N(CC(=O)Nc1cccc(C)c1C)C(=O)CCl (configuration not stated)	28	100*	-11	-2	-7	-88	99*	52*
Cc1cccn2c(=O)c(C(=O)NC3CCCCC3C)c(O)nc12 (configuration not stated)	9	34	-9	.	.	-7	.	.
CC(OC(=O)c1cc(=O)[nH]c2ccccc12)C(=O)NC1CCCCC1C (configuration not stated)	-11	-8	-6	.	.	13	.	.
O=C(Nc1nc(-c2ccccn2)cs1)c1cc(Cl)ccc1[N+](=O)[O-]	35	83*	5	-2	-4	116*	75*	32
O=C(C[C@H]1C/C=C\C[C@@H](Cc2ccc(F)cc2)C(=O)OC[C@H]2CCCN2C1=O)NCCO	1	7	4	.	.	.	.	.
COc1ccc(NC(=O)Cn2nnc(C(=O)Nc3ccc(F)c(Cl)c3)c2N)cc1OC	13	66*	15	-3	3	1	31	.
CC(=O)Nc1ccc(Oc2sc(C(=O)c3ccccc3)c(N)c2C#N)cc1	-4	61*	-31	1	0	-41	29	78*
Cc1ccccc1NC(=O)CSc1cn[nH]n1	5	-3	2	-1	-2	-3	.	.
Nc1nc(Nc2cccc3ccccc23)nc(C2CCCC2=O)n1 (configuration not stated)	21	28	-10	1	-3	-10	.	.
CCN(c1cccc(C)c1)S(=O)(=O)c1ccc2[nH]c(=O)c(=O)[nH]c2c1	2	11	8	-3	-5	16	.	.
CCOC(=O)Nc1ccc2c(c1)Sc1ccccc1N2C(=O)CCN1CCOCC1	-8	5	-9	0	-1	18	.	.
O=C(/C=C/NNC(=O)c1ccccc1O)c1ccccc1	-3	57*	-8	-2	1	-13	13	.
Cc1c(C(=O)Nc2ccc(S(=O)(=O)N(C)C3CCN(C)CC3)cc2)oc2ccccc12	15	92*	5	.	.	.	35	.
COc1ccccc1CNC(=O)C1CCN(Cc2nc(-c3cccc(Cl)c3)oc2C)CC1	6	20	6	-2	-4	-3	.	.
Cc1ccc(OCCNC(=O)c2cccc(S(=O)(=O)NCc3ccccc3)c2)cc1	48	60*	-58	.	.	.	77*	54*
Cc1cccc(-n2cc(-c3ccccc3)c3c(N4CCOCC4)ncnc32)c1	45	67*	26	0	1	43	55*	72*
COC(=O)CSc1nnc(C)n1-c1cccc(C#N)c1	-11	-8	7	-5	-3	-3	.	.
COc1ccc(C(C[N+](=O)[O-])c2c(-c3ccccc3)cc3ccccn23)cc1OC (configuration not stated)	3	37	13	-1	-4	-18	.	.
CN1CC2=Cc3ccccc3OC23Oc2ccccc2C=C3C1	0	59*	-13	-1	0	-27	25	.
Cc1noc(C)c1CSCC(=O)Nc1nc2ccc(S(C)(=O)=O)cc2s1	-5	17	27	.	.	30	.	.
COc1cc(C#Cc2c(-c3cncn3C)n(C)c3ccc(-c4cnc(N5CCOCC5)nc4)cc23)cc(OC)c1	-32	81*	-29	.	.	.	14	.
O=C(OCn1ncc(Cl)c(Cl)c1=O)c1ccc(F)cc1	32	93*	-31	-7	-3	-22	100*	50*
CCOC(=O)CNC(=O)c1sc(NC(=O)/C=C/c2ccccc2)nc1C	11	69*	1	0	0	-12	12	.
COc1ccc(CN(C)C(=O)c2cc(-c3ccccc3)nc3ccc(C)cc23)c(OC)c1OC	-19	65*	2	-1	-1	-21	31	.
COc1ccc(NS(=O)(=O)c2cc(OC)ccc2OC)cc1	-9	-1	5	.	.	13	.	.
SMILES	Jurkat NFkB inh	Mdm2-MdmX inh	697 NFkB inh	VIM-2 inhibitor	IMP-1 inhibitor	aSyn 5UTR inh	Mdm2-MdmX conf	Full FLuc ctr
CCOCCCn1c(SCC(=O)Nc2cc(C(C)(C)C)nn2-c2ccccc2)nc2ccccc2c1=O	6	54*	13	-3	1	26	8	.
CC(C)(C)c1cc(NC(=O)CCl)n(-c2ccccc2)n1	12	79*	26	-3	-3	-60	58*	24
CN(C)CC/C=C1/c2ccccc2Sc2c(O)cc(Cl)cc21	7	43	8	-2	-4	-25	.	.
CC12CCC(=O)N1C(C(=O)N1CCN(c3cccc(Cl)c3)CC1)CS2 (configuration not stated)	5	-14	19	.	.	.	.	.
COc1cccc(F)c1C(C[N+](=O)[O-])c1c(N)n(C)c(=O)n(C)c1=O (configuration not stated)	13	95*	0	-3	-4	-19	45*	36*
CCC1C(=NO)C(CC)C(c2ccccc2)NC1c1ccccc1 (configuration not stated)	17	52*	13	-3	-1	51	37	.
CSc1cccc(NC(=O)c2ccco2)c1	-12	-16	-2	-2	-6	-75	.	.
COc1cc(C(=O)OCC(=O)Nc2cc(S(=O)(=O)N3CCOCC3)ccc2C)ccc1OCC(C)C	-3	9	15	.	.	-3	.	.
O=C(O)c1cc(NC(=O)c2ccc(Cl)c([N+](=O)[O-])c2)cc(C(=O)O)c1	4	-8	6	-1	-1	-13	.	.
COc1cccc(NC(=O)c2ccc(CN3CCN(c4ccccc4)CC3)cc2)c1	-30	57*	9	-1	-3	-5	32	.
